We go through one molecule from article PMC4358770 (Journal of medicinal chemistry, 2010).

The structures appear in SMILES notation.

Data set [1] concerns the target T1, NTPDase2 (Homo sapiens, UniProt Q9Y5L3).
T1 sequence (Q9Y5L3 1-495): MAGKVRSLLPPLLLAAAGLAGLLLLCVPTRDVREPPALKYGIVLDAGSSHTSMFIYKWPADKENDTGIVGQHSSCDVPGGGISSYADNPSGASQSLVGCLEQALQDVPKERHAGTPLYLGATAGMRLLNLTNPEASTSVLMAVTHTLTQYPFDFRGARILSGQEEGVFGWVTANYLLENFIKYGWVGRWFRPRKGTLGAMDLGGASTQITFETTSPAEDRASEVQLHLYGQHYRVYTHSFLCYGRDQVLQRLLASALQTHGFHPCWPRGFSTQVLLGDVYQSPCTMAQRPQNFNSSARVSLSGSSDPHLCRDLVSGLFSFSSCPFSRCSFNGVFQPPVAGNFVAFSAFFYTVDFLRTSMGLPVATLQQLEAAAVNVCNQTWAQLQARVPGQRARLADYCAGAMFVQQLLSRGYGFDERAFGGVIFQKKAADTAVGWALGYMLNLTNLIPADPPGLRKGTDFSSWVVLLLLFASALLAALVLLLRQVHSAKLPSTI
Briefly: NTPDase2 hydrolysis assay. In kind it is in vitro ADME. Conditions: 100 μM substrate; vs 100 μM ATP set at 100%. The method, boiled down: (§1)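 Enzymes were transiently expressed in COS-7 cells. Crude protein extracts were made by sonication, 300g clearing at 4 °C and storage at −80 °C, with protein measured by Bradford. Extract was preincubated 3 min at 37 °C in Tris-Ringer buffer, pH 7.4. […] Activity of untransfected-cell extract was subtracted.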

In data set [2] the target is turkey P2Y1 receptor (Meleagris gallopavo, UniProt P49652). The format is cell-based. The conditions noted are these: B isomer vs A isomer.
In data set [3] the target is T2, NTPDase3 (Homo sapiens, UniProt O75355).
T2 sequence (O75355 1-529): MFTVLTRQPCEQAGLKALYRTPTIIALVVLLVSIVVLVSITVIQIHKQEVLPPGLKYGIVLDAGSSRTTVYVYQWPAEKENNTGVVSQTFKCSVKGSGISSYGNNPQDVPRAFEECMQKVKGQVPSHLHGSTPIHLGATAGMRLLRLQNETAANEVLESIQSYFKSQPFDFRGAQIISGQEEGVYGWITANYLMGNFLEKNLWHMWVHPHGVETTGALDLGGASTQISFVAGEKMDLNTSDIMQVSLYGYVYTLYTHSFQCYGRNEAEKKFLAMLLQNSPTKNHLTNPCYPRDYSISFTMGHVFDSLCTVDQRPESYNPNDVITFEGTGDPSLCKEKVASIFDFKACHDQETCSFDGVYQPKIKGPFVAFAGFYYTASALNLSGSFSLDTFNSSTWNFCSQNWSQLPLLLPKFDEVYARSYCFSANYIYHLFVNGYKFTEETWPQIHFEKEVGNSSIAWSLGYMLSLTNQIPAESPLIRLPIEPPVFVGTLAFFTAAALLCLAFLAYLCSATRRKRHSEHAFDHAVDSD
In words: NTPDase3 hydrolysis assay. The format is in vitro ADME. Conditions: 100 μM substrate; vs 100 μM ATP set at 100%. The method, boiled down: as §1

For data set [4], the target named is T3, NTPDase1 (Homo sapiens, UniProt P49961).
T3 sequence (P49961 1-510): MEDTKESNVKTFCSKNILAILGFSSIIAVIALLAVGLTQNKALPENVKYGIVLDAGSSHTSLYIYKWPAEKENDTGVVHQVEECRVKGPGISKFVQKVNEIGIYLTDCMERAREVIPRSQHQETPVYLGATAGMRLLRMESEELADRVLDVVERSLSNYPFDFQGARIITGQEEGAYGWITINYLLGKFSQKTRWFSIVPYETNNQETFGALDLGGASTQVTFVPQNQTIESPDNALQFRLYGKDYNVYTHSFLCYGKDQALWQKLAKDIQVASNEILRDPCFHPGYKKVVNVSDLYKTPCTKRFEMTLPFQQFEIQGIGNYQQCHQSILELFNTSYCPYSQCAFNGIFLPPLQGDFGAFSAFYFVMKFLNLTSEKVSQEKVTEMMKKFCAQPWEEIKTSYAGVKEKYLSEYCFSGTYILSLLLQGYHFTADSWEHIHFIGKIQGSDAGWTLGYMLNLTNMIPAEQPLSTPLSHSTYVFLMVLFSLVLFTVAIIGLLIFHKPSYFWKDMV
In words: NTPDase1 hydrolysis assay. In kind it is in vitro ADME. The conditions noted are these: 100 μM substrate; vs 100 μM ATP set at 100%.

In data set [5] the target is T4, human NPP3 (Homo sapiens, UniProt O14638).
T4 sequence (O14638 1-875): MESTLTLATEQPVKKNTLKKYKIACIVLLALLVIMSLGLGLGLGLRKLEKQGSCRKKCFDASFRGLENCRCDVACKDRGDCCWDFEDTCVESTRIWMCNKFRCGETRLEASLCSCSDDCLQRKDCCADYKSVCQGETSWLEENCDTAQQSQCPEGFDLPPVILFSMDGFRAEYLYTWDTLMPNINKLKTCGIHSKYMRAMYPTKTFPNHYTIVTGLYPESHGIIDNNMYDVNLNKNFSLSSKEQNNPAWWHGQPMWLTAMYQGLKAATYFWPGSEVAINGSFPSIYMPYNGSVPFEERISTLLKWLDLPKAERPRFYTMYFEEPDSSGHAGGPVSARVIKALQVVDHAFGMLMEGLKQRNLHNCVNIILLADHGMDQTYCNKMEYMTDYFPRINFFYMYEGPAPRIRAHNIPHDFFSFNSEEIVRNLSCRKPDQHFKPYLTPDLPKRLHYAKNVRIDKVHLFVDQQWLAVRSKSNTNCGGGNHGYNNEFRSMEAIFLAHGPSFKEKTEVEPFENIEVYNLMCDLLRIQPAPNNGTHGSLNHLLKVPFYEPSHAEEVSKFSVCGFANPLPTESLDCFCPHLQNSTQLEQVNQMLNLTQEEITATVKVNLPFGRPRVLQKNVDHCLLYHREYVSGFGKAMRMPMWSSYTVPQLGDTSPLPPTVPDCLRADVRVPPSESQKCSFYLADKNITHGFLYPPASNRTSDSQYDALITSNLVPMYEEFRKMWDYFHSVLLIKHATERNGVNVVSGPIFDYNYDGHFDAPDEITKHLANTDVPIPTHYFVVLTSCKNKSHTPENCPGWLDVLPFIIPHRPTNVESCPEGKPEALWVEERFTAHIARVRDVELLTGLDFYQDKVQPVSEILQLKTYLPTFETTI
In words: NPP3 hydrolysis assay. The format is in vitro ADME. The conditions noted are these: 100 μM substrate; vs 100 μM ATP set at 100%.

turkey P2Y1 receptor, sequence (P49652 whole entry): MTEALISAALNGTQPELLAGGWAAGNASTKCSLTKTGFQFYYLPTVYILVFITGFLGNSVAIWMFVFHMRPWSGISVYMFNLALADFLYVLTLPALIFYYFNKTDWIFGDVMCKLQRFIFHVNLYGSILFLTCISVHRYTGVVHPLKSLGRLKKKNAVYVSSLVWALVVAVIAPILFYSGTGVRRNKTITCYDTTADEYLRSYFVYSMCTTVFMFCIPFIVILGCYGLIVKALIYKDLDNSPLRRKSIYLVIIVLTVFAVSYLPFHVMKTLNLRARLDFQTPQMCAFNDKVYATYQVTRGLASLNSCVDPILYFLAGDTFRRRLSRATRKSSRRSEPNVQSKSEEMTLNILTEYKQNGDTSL

`BP(=O)(OC[C@H]1O[C@@H](n2cnc3c(N)nc(SC)nc32)[C@H](O)[C@@H]1O)OP(=O)(O)C(Cl)(Cl)P(=O)(O)O` (stereo partly drawn) [analogue 12B, 2-MeS-adenosine-5′-O-(α-boranotriphosphate)-β,γ-CCl2]: the “relative hydrolysis by NTPDase2” value in data set [1] is “completely resistant”. Also, the “fold less potent at P2Y1R than the A isomer 12A” value in data set [2] came out at 2 fold. In addition, the “relative hydrolysis by NTPDase3” value in data set [3] was “completely resistant”. The “relative hydrolysis by NTPDase1” value in data set [4] was “completely resistant”. Also, in data set [5], the “relative hydrolysis by NPP3” value was “completely resistant”.
